Results reported in ChEMBL document CHEMBL4616671, “Identification of N-Phenyl-7H-pyrrolo[2,3-d]pyrimidin-4-amine Derivatives as Novel, Potent, and Selective NF-κB Inducing Kinase (NIK) Inhibitors for the Treatment of Psoriasis” (J Med Chem, 2020).
Activity calls are given as the source filed them. The rule behind the calls is not given here.

How the values were obtained:
Homo sapiens = species: Homo sapiens; experiment: Selectivity ratio of IC50 for human LRRK2 to IC50 for human NIK
[1] = Elimination half life in dog liver microsomes incubated for 10 mins followed by potassium phosphate buffer addition and measured after 5 to 60 mins by LC-MS/MS analysis; type: ADME, Canis lupus familiaris, Microsome; conditions: read-out: beta t1/2
Method in brief: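 Rat, dog, monkey or human liver microsomes pre-incubated with compound at 37 °C for 10 min; reaction started after pre-warming and stopped at 5, 15, 30, 60 min with chilled quench containing tolbutamide and labetalol. No-cofactor control in 100 mM potassium phosphate for 60 min. LC-MS/MS analysis; first-order fit: k = −slope, T1/2 = 0.693/k, CLint = k/microsomal protein concentration.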

[2] = target: Mitogen-activated protein kinase kinase kinase 14 (Mus musculus) (UniProt Q9WUL6); experiment: Inhibition of NIK in mouse J774 cells assessed as reduction in LPS-induced IL6 mRNA level by SYBR green dye-based quantitative PCR analysis; type: cell-based
Method in brief: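 LPS-stimulated J774 macrophages; mRNA quantified by qPCR using 4 µL cDNA plus 16 µL master mix per reaction. Mean ± SD of three biological replicates; significance by two-tailed Student's t-test against the model group.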

Mitogen-activated protein kinase kinase kinase 14 (Mus musculus), sequence (Q9WUL6 whole entry): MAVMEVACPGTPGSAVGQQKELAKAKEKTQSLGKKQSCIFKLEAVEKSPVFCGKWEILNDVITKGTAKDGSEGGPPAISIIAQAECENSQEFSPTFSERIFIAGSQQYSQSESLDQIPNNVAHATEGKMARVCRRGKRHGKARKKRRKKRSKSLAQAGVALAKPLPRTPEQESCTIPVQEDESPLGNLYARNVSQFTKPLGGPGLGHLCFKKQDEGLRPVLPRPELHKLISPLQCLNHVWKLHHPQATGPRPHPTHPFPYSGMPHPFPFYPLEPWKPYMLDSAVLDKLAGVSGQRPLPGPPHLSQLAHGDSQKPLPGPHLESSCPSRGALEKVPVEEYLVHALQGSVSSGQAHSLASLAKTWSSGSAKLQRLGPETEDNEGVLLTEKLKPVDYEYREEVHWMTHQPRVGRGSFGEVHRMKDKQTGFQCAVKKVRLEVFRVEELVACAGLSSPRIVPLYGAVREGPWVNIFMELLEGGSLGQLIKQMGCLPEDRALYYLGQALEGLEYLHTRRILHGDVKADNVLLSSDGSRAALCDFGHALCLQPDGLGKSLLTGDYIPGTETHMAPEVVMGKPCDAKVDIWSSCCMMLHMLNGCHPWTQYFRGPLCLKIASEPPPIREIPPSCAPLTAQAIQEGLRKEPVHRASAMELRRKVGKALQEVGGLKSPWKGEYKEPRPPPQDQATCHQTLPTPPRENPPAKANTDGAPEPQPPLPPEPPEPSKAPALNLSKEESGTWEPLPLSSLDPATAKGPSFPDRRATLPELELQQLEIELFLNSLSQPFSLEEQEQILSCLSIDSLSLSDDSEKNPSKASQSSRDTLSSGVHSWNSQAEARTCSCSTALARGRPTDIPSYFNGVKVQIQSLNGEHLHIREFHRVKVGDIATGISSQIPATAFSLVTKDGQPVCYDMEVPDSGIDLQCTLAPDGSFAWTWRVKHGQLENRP

Ratio IC50 (Homo sapiens): 4 to 20 | half-life [1]: 32.4 min | inhibition [2]: Active
SMILES: CC(O)(C#Cc1ccc(N2CCOCC2)c(Nc2ncnc3[nH]ccc23)c1)c1nccs1 (racemic)
